Laboratory results: ChEMBL document CHEMBL1135539, “Synthesis of ketone analogues of prolyl and pipecolyl ester FKBP12 ligands” (J Med Chem, 2002)
pKi: −log10 of the molar value.

Key:
[1] = target: Peptidyl-prolyl cis-trans isomerase FKBP1A (Rattus norvegicus, UniProt Q62658); experiment: In vitro inhibition of rotamase activity of FK506 binding protein 12
Mus musculus [2] = experiment: Concurrent % recovery of striatal dopaminergic innervation relative to MPTP-treated mice after subcutaneous administration at dose of 4 mg/kg.; assay type: functional, organism-based; parameters: dose 4 mg/kg
Procedure, shortened: (§1)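 Mice lesioned with the dopaminergic neurotoxin MPTP, following an earlier-described protocol. The endpoint is striatal dopaminergic innervation. Drug is given either concurrently with MPTP or after the lesion. Values are expressed as % recovery relative to MPTP-lesioned animals that received no test drug.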

Mus musculus [3] = experiment: Post-MPTP % recovery of striatal dopaminergic innervation relative to MPTP-treated mice after peroral administration at dose of 10 mg/kg; assay type: functional, organism-based; parameters: dose 10 mg/kg; procedure, shortened: as §1

Sequence of Peptidyl-prolyl cis-trans isomerase FKBP1A (Q62658 whole entry): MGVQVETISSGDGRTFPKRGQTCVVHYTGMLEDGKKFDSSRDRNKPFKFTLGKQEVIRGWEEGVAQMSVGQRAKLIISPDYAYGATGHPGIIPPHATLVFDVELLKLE

Compound	pKi [1]	Recovery (Mus musculus [2]) [%]	Recovery (Mus musculus [3]) [%]
CCC(C)(C)C(=O)C(=O)N1CCCC[C@H]1C(=O)CCCc1ccccc1	5.00	–	–
CCC(C)(C)C(=O)C(=O)N1CCC[C@H]1C(=O)CCCC(c1ccc(F)cc1)c1ccc(F)cc1	6.34	41	54
CCC(C)(C)C(=O)C(=O)N1CCCC[C@H]1C(=O)CCCCCc1cccnc1	6.05	–	–
CCC(C)(C)C(=O)C(=O)N1CCC[C@H]1C(=O)CCCCCc1ccccc1	5.42	46	48
O=C(C(=O)N1CCC[C@H]1C(=O)CCCCc1ccccc1)c1ccccc1	5.00	–	–
CCC(C)(C)C(=O)C(=O)N1CCC[C@H]1C(=O)CCCCc1cccnc1	–	38	34
CCC(C)(C)C(=O)C(=O)N1CCCC[C@H]1C(=O)CCCCc1ccccc1	6.10	–	–
CCC(C)(C)C(=O)C(=O)N1CCCC[C@H]1C(=O)CCCCCc1ccccc1	5.52	46.3	–
CCCCC(=O)[C@@H]1CCCCN1C(=O)C(=O)C(C)(C)CC	5.47	–	–
CCCCC(=O)[C@@H]1CCCN1C(=O)C(=O)C(C)(C)CC	5.70	–	–

Continued by rising pKi [1], values first:

pKi [1]	Compound	Recovery (Mus musculus [2]) [%]	Recovery (Mus musculus [3]) [%]
6.51	O=C(C(=O)N1CCC[C@H]1C(=O)CCCCc1ccccc1)C1CCCCC1	37.6	62.2
6.54	CC(C)(C)C(=O)C(=O)N1CCCC[C@H]1C(=O)CCCCCc1ccccc1	50	36
6.62	CCC(C)(C)C(=O)C(=O)N1CCC[C@H]1C(=O)CCCCc1ccc(O)cc1	–	33.5
6.74	CC(C)(C)C(=O)C(=O)N1CCC[C@H]1C(=O)CCCc1ccccc1	34	35
6.89	CCC(C)(C)C(=O)C(=O)N1CCC[C@H]1C(=O)CCCCc1c(F)c(F)c(C(F)(F)F)c(F)c1F	7	27
7.52	CCC(C)(C)C(=O)C(=O)N1CCC[C@H]1C(=O)CCCCc1ccccc1	22.5	–
8.12	CCC(C)(C)C(=O)C(=O)N1CCC[C@H]1C(=O)OCCCc1cccnc1 [GPI-1046]	39	35
